CHO parental Ca – signal in parental CHO cells, OX1R antagonist counter-screen; parental CHO-K1, ATP-induced calcium, Fluo-8 fluorescence; actives 0.63% (n = 330,000); inhibition, % at 5.6 µM;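 active = inhibition above that plate's mean sample inhibition plus 3 SD, cut at about 26% in these data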
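Assay system – parental CHO cells · Reagent – ATP stimulus · Detection – intracellular calcium via Fluo-8 no-wash fluorescent dye · Evaluation – percent inhibition of ATP-evoked calcium rise, normalized to controls · Controls – ATP wells versus no-ATP DMSO wells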
OX1R antag-1 – OX1R (human) antagonism; O43613; OX1R-expressing cells, FRET antagonist read-out; inhibition, % at 6.6 µM; actives 1.8% (n = 330,000); in the data active = inhibition mostly above about 38%, no sharp cut-off; inactive = mostly below about 40%
GPR7 antag – blocks human GPR7 receptor signaling | P48145 | GPR7-expressing cells, fluorescence antagonist assay | inhibition, % at 4.4 µM | actives 1.1% (n = 290,000) | AID 1861; in the data active = inhibition above about 16%, passing the limit was not always enough;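 also: cells stimulated with the agonist NPW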
Target sequence (P48145 whole entry, looked up): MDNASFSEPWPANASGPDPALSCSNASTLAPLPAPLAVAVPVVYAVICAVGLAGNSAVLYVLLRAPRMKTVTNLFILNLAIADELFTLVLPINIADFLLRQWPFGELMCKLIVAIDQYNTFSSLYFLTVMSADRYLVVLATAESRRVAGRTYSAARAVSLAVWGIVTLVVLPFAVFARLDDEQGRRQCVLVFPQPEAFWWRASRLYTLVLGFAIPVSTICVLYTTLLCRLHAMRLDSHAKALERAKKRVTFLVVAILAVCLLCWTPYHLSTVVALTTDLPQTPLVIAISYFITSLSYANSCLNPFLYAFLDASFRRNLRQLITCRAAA
EP2 antag – EP2 receptor (human) inhibition; inhibition, % at 25 µM; actives 0.52% (n = 260,000); C6 glioma cells expressing human EP2, cAMP TR-FRET; cells stimulated with saturating PGE2; AID 1422;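 active = percent inhibition above 40 after rounding to a whole number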;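 also: rat C6 glioma host cells with rolipram phosphodiesterase inhibitor present; the protocol text gives 20 µM as final concentration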
Target sequence (P43116 whole entry, looked up): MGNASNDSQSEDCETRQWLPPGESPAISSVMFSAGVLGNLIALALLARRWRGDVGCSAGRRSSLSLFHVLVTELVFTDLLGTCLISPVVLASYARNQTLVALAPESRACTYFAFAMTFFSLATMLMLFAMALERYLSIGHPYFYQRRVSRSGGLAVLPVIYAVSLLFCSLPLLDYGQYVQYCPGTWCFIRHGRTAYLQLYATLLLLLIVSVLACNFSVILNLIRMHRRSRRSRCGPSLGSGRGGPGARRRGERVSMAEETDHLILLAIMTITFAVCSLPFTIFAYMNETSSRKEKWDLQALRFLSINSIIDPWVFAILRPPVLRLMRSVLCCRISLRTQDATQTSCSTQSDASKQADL
EP2 modulator – modulates human prostaglandin E2 receptor EP2 signaling | P43116 | EP2-expressing cells, cAMP HTRF FRET, PGE2 co-stimulation | induction, % at 25 µM | actives 0.83% (n = 260,000) | AID 940;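 active = compounds whose cAMP rise, as percent of the full-agonist control response, exceeds 60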;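 also: rat C6 glioma line stably carrying human EP2 under a CMV promoter; the protocol text gives 20 µM as final concentration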
OX1R antag-2 – blocks the human orexin 1 receptor; CHO/OX1R cells, Fluo-8 calcium fluorescence, orexin A; O43613; inhibition, % at 5 µM; actives 0.43% (n = 330,000);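 active = inhibition above its plate's threshold, mean inhibition of all tested compounds on the plate plus 3 SD, cut at about 37% in these data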
Of the large screens only hits and unclear results are named; the others gave an inactive call; ! = not active in a repeat. In the library only some 3.7% were active in any assay of this set; here they are far more common.

COc1ccc(CCC(=O)Nc2ccc3c(c2)OCCO3)cc1	CHO parental Ca 34.6
COc1ccc(C(=O)NCCn2cc(SCC(=O)Nc3cc(C)on3)c3ccccc32)cc1OC	none
COC(=O)C(Cc1ccc(OC(=O)c2ccc(C(F)(F)F)cc2)cc1)N1Cc2ccccc2C1=O (centres undefined)	CHO parental Ca 40
CSc1nc(N)n2nc(C(C)(C)C)cc2n1	none
CCc1ccccc1N(C1=NCCCS1)S(=O)(=O)c1ccc(C(C)(C)C)cc1	OX1R antag-1 51.2
Cc1ccc(S(=O)(=O)n2nc(-n3c(C)ccc3C)c3c(F)cccc32)c2ccccc12	none
CN1CCN(Cc2nc3ccccc3c(=O)n2Cc2nc(-c3ccc([N+](=O)[O-])cc3)cs2)CC1	EP2 antag 49
Cn1c(N)nc2nc(CCc3ccccc3)c(=O)[nH]c2c1=O	none (no result: EP2 antag, EP2 modulator)
COc1ccccc1Nc1ncccc1C(=O)NCc1ccccc1	OX1R antag-1 75.3
COc1ccc(C2=CC(=O)C[C@H](c3ccc(OC)c(OC)c3)C2)cc1	none (no result: GPR7 antag, EP2 antag, EP2 modulator)
CC1CCCN(c2cc(N(C)CCO)c([N+](=O)[O-])c3nonc23)C1 (centres undefined)	OX1R antag-1 48
CCOC(=O)c1cc2occc2n1Cc1ccc(F)cc1	EP2 modulator 85.4!
CCC(C)n1ncn(-c2ccc(N3CCN(c4ccc(OC)cc4)CC3)cc2)c1=O (centres undefined)	none
CC(=O)C1=C(C)OC(N)=C(C#N)C1c1cccc([N+](=O)[O-])c1 (centres undefined)	GPR7 antag 32.9
COc1ccc(OC)c(Nc2nc(NCCC(C)C)nc(N)c2[N+](=O)[O-])c1	EP2 modulator 63.0
CC(=O)Nc1ccc2c(c1)C(=O)N(C1CCCCC1)C2=O	none
COc1ccc(-c2cc(C(=O)O)c3ccccc3n2)c(OC)c1	none
Cc1cc[nH]c(=O)c1NCc1cc2c(C)nn(-c3ccccc3)c2[nH]c1=O	EP2 antag 46 (no result: CHO parental Ca, OX1R antag-1, GPR7 antag, OX1R antag-2)
COc1ccc(-c2nnc(SCCC(=O)O)n2-c2ccccc2)cc1	none
N#Cc1ccc(Cl)cc1NC(=O)CSc1cccc[n+]1[O-]	none (no result: GPR7 antag, EP2 antag, EP2 modulator)
CCCOC(=O)Nc1ccc(C(N)=O)cc1	none
Cc1ccc(OCCCN2C(=O)C(=O)c3cccc(C)c32)cc1	EP2 modulator 63.5
Cc1ccc2c(c1)c(C)c(C)n2CC(O)Cn1nc(C)cc1C (centres undefined)	none
O=C(c1ccco1)N1N=C(c2ccc(Cl)cc2)CC1(O)C(F)(F)F (centres undefined)	EP2 modulator 61
CCn1c(SCC(=O)Nc2ccc(NC(C)=O)cc2)nc2c1c(=O)n(C)c(=O)n2C	none (no result: EP2 antag, EP2 modulator)
CCOc1ccccc1N(CC(=O)Nc1c(C)n(C)n(-c2ccccc2)c1=O)S(=O)(=O)c1ccccc1	OX1R antag-1 57.4
CC(C)/C=C1\CC/C(=C\c2ccc(N(C)C)cc2)C1=O	CHO parental Ca 53, OX1R antag-2 66
N#Cc1cc([N+](=O)[O-])ccc1NCCc1ccccn1	none
CCOC(=O)c1c(NC(=O)Cc2ccccc2)sc2c1CC(C)(C)NC2(C)C	none (no result: EP2 antag, EP2 modulator)
O=C(C(=O)N1CCN(Cc2ccccc2)CC1)c1c[nH]c2ccccc12	none (no result: GPR7 antag, EP2 antag, EP2 modulator)
O=C(Nc1ccccc1-c1nc2ccccc2s1)c1cccnc1Cl	EP2 modulator 63.1
N=C1S/C(=C\c2ccc(-c3cccc(Cl)c3)o2)C(=O)N1c1nccs1	none
CSc1ccc(C(=O)NCC(c2ccco2)N(C)C)cc1[N+](=O)[O-] (centres undefined)	OX1R antag-1 47 (no result: EP2 antag, EP2 modulator)
COc1ccc(Nc2oc(COc3ccc(C)cc3)nc2C#N)cc1	CHO parental Ca 38
C=CCN1c2ccccc2[C@]23C[C@@H](C(=O)OC)N(C(=O)c4cc(C)oc4C)C2=NC(C(=O)OC)=C(C(=O)OC)[C@H]13	none (no result: GPR7 antag)
CC1CCCC(C)N1C(=O)c1ccc2c(c1)S(=O)(=O)c1ccccc1C2=O (centres undefined)	OX1R antag-1 42 (no result: EP2 antag, EP2 modulator)
COc1ccccc1NC(=O)c1c(Nc2ccccc2C)sc(C(=O)Nc2cccc(Cl)c2)c1N	none
CCNC(=O)c1c(NC(=O)c2cccs2)sc2c1CCCC2	none (no result: CHO parental Ca, OX1R antag-1, GPR7 antag, OX1R antag-2)
O=C(Nc1nnc(-c2ccccc2)o1)c1nc2ccccc2s1	CHO parental Ca 28, EP2 antag 45 (no result: GPR7 antag)
CC(C)c1ccc(/C=C2\CC/C(=C\C=N\N(C)C)C2=O)cc1	none (no result: EP2 antag)
CCN1CCc2c(OCc3ccc(C(=O)OC)o3)cccc2C1=O	none
Nc1cc(-c2ccc(Cl)cc2)nn1S(=O)(=O)c1ccccc1	CHO parental Ca 48
Cc1[nH]nc2c1C1(CCN(C(=O)OCc3ccccc3)CC1)C(C#N)=C(N)O2	none
N#Cc1nc(-c2cccs2)oc1NCc1ccco1	none
CC(c1ccccc1)C1C(C#N)=C(N)OC2=C1C(=O)CCC2 (centres undefined)	none
O=C1C2C3C=CC(C3)C2C(=O)N1c1ccc(N2CCN(c3ccccn3)CC2)c([N+](=O)[O-])c1 (centres undefined)	CHO parental Ca 63.2
CCn1cc(CCCC(=O)NCc2cccc(OC)c2)c2ccccc21	none (no result: CHO parental Ca, OX1R antag-1, EP2 antag, EP2 modulator, OX1R antag-2)
O=C(COC(=O)c1ccc([N+](=O)[O-])o1)NC1CCCC1	none (no result: GPR7 antag, EP2 antag, EP2 modulator)
N#C/C(=C\c1ccc(Sc2nc3ccccc3[nH]2)o1)c1ccccc1	OX1R antag-1 74, OX1R antag-2 56
CC1=NNC(=S)NCCCN2CCN(CCCNC(=S)NN=C(C)C=NNC(=S)NCCCN3CCN(CCCNC(=S)NN=C1)CC3)CC2	EP2 antag 44.9 (no result: CHO parental Ca, OX1R antag-1, GPR7 antag, OX1R antag-2)
Nc1nc(-c2ccccc2)nc(-c2ccccc2O)n1	OX1R antag-1 52 (no result: EP2 modulator)
CN(Cc1ccccc1)C(=O)c1ccc(NC(=O)Cc2cccc(NC(=O)C3CCCN(C(=O)C4CCCCC4)C3)c2)cc1 (centres undefined)	none (no result: GPR7 antag, EP2 antag, EP2 modulator)
CC1Sc2ccc(S(=O)(=O)N3CCC(C(=O)Nc4cccc(Cl)c4)CC3)cc2NC1=O (centres undefined)	CHO parental Ca 57.9 (no result: EP2 antag, EP2 modulator)
Oc1ccc(Br)cc1-c1cc(-c2ccc(Cl)cc2)n[nH]1	CHO parental Ca 50.2
COc1ccc(C(=O)NCC(=O)NCC(=O)OCc2ccc(Br)cc2)cc1	none
O=[N+]([O-])c1nn(-c2ccccc2)n(O)c1=NC1CCN(Cc2ccccc2)CC1	OX1R antag-1 46
Cc1cc(C(=O)COC(=O)/C=C/c2cccc(F)c2)c(C)n1C	none
CCOC(=O)N1CCN(c2c(N3CCN(c4ccccc4OC)CC3)c(=O)c2=O)CC1	none (no result: EP2 modulator)
Cc1cc(/C=C2\SC(=S)NC2=O)c(C)n1C	none
COc1cccc(C2C(C#N)=C(N)N(N(C)C)C3=C2C(=O)CCC3)c1OC (centres undefined)	none (no result: EP2 antag, EP2 modulator)
COCCN(Cc1ccccc1)C(=O)Cc1ccc(OC)c(S(=O)(=O)N2CCOCC2)c1	none (no result: GPR7 antag, EP2 antag, EP2 modulator)
